Assay results from publication PMC4467529 (Bioorganic & medicinal chemistry, 2015).
“Also recorded” adds a separate entry of the source.

Experiments:
[1] = tested on: NF-κB; type: cell-based, human; settings: for NF-κB inhibitory activity (in words): PMA-induced SW1353 cells; for IC50: Homo sapiens, SW1353, read-out: NF-κB IC50
Outline: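 SW1353 cells were grown in DMEM/F12 with 10% FBS and electroporated with an NF-κB luciferase plasmid (50 μg/mL; 160 V, one 70-ms pulse). They were plated at 1.25 × 10⁵ cells/well for 24 h. […] Parthenolide was the reference; Sp-1 served as control factor.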

[2] = In vitro cytotoxicity, Neutral Red assay; type: cell-based; settings: pig, LLC-PK11 pig kidney epithelial cells
Outline: (§1)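 Cells were kept in RPMI-1640 with 10% bovine calf serum and amikacin 60 mg/L at 37 °C, 5% CO₂. They were seeded at 25,000 cells/well and grown 24 h, then exposed 48 h to test compound diluted in serum-free medium, tested up to 25 μg/ml. Viability was read by Neutral Red, as % decrease versus vehicle. IC50 came from dose curves, in triplicate, with doxorubicin as reference.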

[3] = In vitro cytotoxicity, Neutral Red assay; type: cell-based; settings: human, SK-OV-3 ovary carcinoma cells
Outline: (§2)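 Cells grown in RPMI-1640 with 10% bovine calf serum and amikacin (60 mg/L), 37°C, 5% CO₂, 95% humidity. Seeded at 25,000 cells/well, grown 24 h. Test samples diluted in serum-free medium, exposure 48 h. Viable cells counted by Neutral Red uptake; % viability loss against vehicle control. IC50 from dose curves, triplicate, means reported.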

[4] = In vitro cytotoxicity, Neutral Red assay; type: cell-based; settings: human, BT-549 breast ductal carcinoma cells
Outline: as §1

[5] = In vitro cytotoxicity, Neutral Red assay; type: cell-based; settings: human, KB oral epidermal carcinoma cells
Outline: as §2

[6] = In vitro cytotoxicity, Neutral Red assay; type: cell-based; settings: human, SK-MEL malignant melanoma cells
Outline: as §1

[7] = In vitro cytotoxicity, Neutral Red assay; type: cell-based; settings: African green monkey, Vero cells (kidney fibroblasts)
Outline: as §1

[8] = tested on: rat paw edema; test: Carrageenan-induced rat paw edema assay; type: in vivo; settings: for in vivo anti-inflammatory activity (in words): rat paw edema, compared to ketorolac; for Edema thickness ±SEM, 1h / Edema thickness ±SEM, 2h / Edema thickness ±SEM, 3h / Edema thickness ±SEM, 4h: rat, 30 mg/kg intraperitoneally; for Edema thickness ±SEM, 1h: 1h after induction; for Edema thickness ±SEM, 2h: 2h after induction; for Edema thickness ±SEM, 3h: 3h after induction; for Edema thickness ±SEM, 4h: 4h after induction
Outline: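 Adult albino rats of both sexes (120–150 g), pre-hydrated with 3 ml water by gavage, in groups of five. Test compound or ketorolac tromethamine was suspended in distilled water with a few drops of Tween 80 and given i.p. 1 h before 1% carrageenan s.c. into the right hind subplantar paw. Controls got saline/Tween 80.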

SMILES | NF-κB inhibitory activity (in words) [1] | IC50 [1] [µg/mL] | IC50 at 48 h [2] [µg/mL] | IC50 at 48 h [3] [µg/mL] | IC50 at 48 h [4] [µg/mL] | IC50 at 48 h [5] [µg/mL] | IC50 at 48 h [6] [µg/mL] | IC50 at 48 h [7] [µg/mL] | in vivo anti-inflammatory activity (in words) [8] | Edema thickness ±SEM, 1h [8] | Edema thickness ±SEM, 2h [8] | Edema thickness ±SEM, 3h [8] | Edema thickness ±SEM, 4h [8]
O=c1sc2ccccc2n1CCCCCCN1CCN(CCn2c(=O)sc3ccccc32)CC1 [Compound 5h, 3-(6-(4-(2-(2-oxobenzo[d]thiazol-3(2H)-yl)ethyl)piperazin-1-yl)hexyl)benzo[d]thiazol-2(3H)-one] | moderately active | – | – | – | – | – | – | – | – | – | – | – | –
O=c1oc2ccccc2n1CCCCCN1CCN(CCCCn2c(=O)oc3ccccc32)CC1 [Compound 5o, 3-(5-(4-(4-(2-oxobenzo[d]oxazol-3(2H)-yl)butyl)piperazin-1-yl)pentyl)benzo[d]oxazol-2(3H)-one] | – | > 25 | > 25 | > 25 | > 25 | > 25 | > 25 | – | – | – | – | – | –
O=c1sc2ccccc2n1CCCCCCN1CCN(CCCCCCn2c(=O)sc3ccccc32)CC1 [Compound 3j, 3,3′-(piperazine-1,4-diylbis(hexane-6,1-diyl))bis(benzo[d]thiaazol-2(3H)-one)] | – | – | > 25 | – | – | – | > 25 | > 25 | significant anti-inflammatory and analgesic activity; also recorded: moderate activities compared to ketorolac | 95.50 ± 1.02 ×10^−2 mm | 97.24 ± 2.35 ×10^−2 mm | 101.6 ± 1.68 ×10^−2 mm | 123.5 ± 1.13 ×10^−2 mm
O=c1sc2ccccc2n1CCCCN1CCN(CCCn2c(=O)sc3ccccc32)CC1 [Compound 5j, 3-(3-(4-(4-(2-oxobenzo[d]thiazol-3(2H)-yl)butyl)piperazin-1-yl)propyl)benzo[d]thiazol-2(3H)-one] | moderately active | – | – | – | – | – | – | – | – | – | – | – | –
O=c1sc2ccccc2n1CCCCCCN1CCN(CCCn2c(=O)sc3ccccc32)CC1 [Compound 5n, 3-(3-(4-(6-(2-oxobenzo[d]thiazol-3(2H)-yl)hexyl)piperazin-1-yl)propyl)benzo[d]thiazol-2(3H)-one] | moderately active | – | > 25 | > 25 | – | > 25 | – | > 25 | – | – | – | – | –
c1ccc2oc(SCCCCN3CCN(CCCCSc4nc5ccccc5o4)CC3)nc2c1 [Compound 8a, 1,4-bis(4-(benzo[d]oxazol-2-ylthio)butyl)piperazine] | – | – | – | > 25 | – | – | – | > 25 | – | – | – | – | –
O=c1sc2ccccc2n1CCCN1CCN(CCCn2c(=O)sc3ccccc32)CC1 [Compound 3d, 3,3′-(piperazine-1,4-diylbis(propane-3,1-diyl))bis(benzo[d]thiazol-2(3H)-one)] | – | > 25 | – | > 25 | > 25 | > 25 | > 25 | > 25 | – | – | – | – | –
O=c1sc2ccccc2n1CCCCCN1CCN(CCCn2c(=O)sc3ccccc32)CC1 [Compound 5l, 3-(3-(4-(5-(2-oxobenzo[d]thiazol-3(2H)-yl)pentyl)piperazin-1-yl)propyl)benzo[d]thiazol-2(3H)-one] | – | – | > 25 | > 25 | – | > 25 | – | > 25 | – | – | – | – | –
O=c1sc2ccccc2n1CCCCCN1CCN(CCCCn2c(=O)sc3ccccc32)CC1 [Compound 5p, 3-(5-(4-(4-(2-oxobenzo[d]thiazol-3(2H)-yl)butyl)piperazin-1-yl)pentyl)benzo[d]thiazol-2(3H)-one] | – | – | > 25 | > 25 | – | > 25 | – | > 25 | – | – | – | – | –
O=c1oc2ccccc2n1CCCCCCN1CCN(CCCCCn2c(=O)oc3ccccc32)CC1 [Compound 5s, 3-(5-(4-(6-(2-oxobenzo[d]oxazol-3(2H)-yl)hexyl)piperazin-1-yl)pentyl)benzo[d]oxazol-2(3H)-one] | – | – | > 25 | > 25 | – | > 25 | – | > 25 | – | – | – | – | –
O=c1sc2ccccc2n1CCCCCCN1CCN(CCCCCn2c(=O)sc3ccccc32)CC1 [Compound 5t, 3-(5-(4-(6-(2-oxobenzo[d]thiazol-3(2H)-yl)hexyl)piperazin-1-yl)pentyl)benzo[d]thiazol-2(3H)-one] | – | – | > 25 | – | – | > 25 | > 25 | – | significant anti-inflammatory and analgesic activity; also recorded: moderate activities compared to ketorolac | 93.01 ± 1.93 ×10^−2 mm | 91.57 ± 2.63 ×10^−2 mm | 109.24 ± 1.36 ×10^−2 mm | 127.34 ± 1.87 ×10^−2 mm
O=c1oc2ccccc2n1CCCCCCN1CCN(CCCCn2c(=O)oc3ccccc32)CC1 [Compound 5q, 3-(6-(4-(4-(2-oxobenzo[d]oxazol-3(2H)-yl)butyl)piperazin-1-yl)hexyl)benzo[d]oxazol-2(3H)-one] | – | – | > 25 | > 25 | > 25 | > 25 | > 25 | > 25 | – | – | – | – | –
O=c1oc2ccccc2n1CCCN1CCN(CCCn2c(=O)oc3ccccc32)CC1 [Compound 3c, 3,3′-(piperazine-1,4-diylbis(propane-3,1-diyl))bis(benzo[d]oxazol-2(3H)-one)] | – | – | > 25 | > 25 | > 25 | > 25 | > 25 | > 25 | – | – | – | – | –
O=c1sc2ccccc2n1CCCCCCN1CCN(CCCCn2c(=O)sc3ccccc32)CC1 [Compound 5r, 3-(6-(4-(4-(2-oxobenzo[d]thiazol-3(2H)-yl)butyl)piperazin-1-yl)hexyl)benzo[d]thiazol-2(3H)-one] | – | – | > 25 | > 25 | – | – | – | > 25 | – | – | – | – | –
O=c1oc2ccccc2n1CCCCCN1CCN(CCCCCn2c(=O)oc3ccccc32)CC1 [Compound 3g, 3,3′-(piperazine-1,4-diylbis(pentane-5,1-diyl))bis(benzo[d]oxazol-2(3H)-one)] | – | – | > 25 | > 25 | > 25 | > 25 | > 25 | – | – | – | – | – | –
c1ccc2sc(SCCCCN3CCN(CCCCSc4nc5ccccc5s4)CC3)nc2c1 [Compound 8b, 1,4-bis(4-(benzo[d]thiazol-2-ylthio)butyl)piperazine] | – | – | > 25 | > 25 | > 25 | – | – | > 25 | significant anti-inflammatory and analgesic activity; also recorded: most active dimer; also recorded: promising in vivo activity which was comparable to indomethacin and ketorolac | 56.48 ± 2.14 ×10^−2 mm | 55.6 ± 2.09 ×10^−2 mm | 61.32 ± 1.67 ×10^−2 mm | 103.54 ± 1.77 ×10^−2 mm
O=C(c1ccccc1)c1ccc2n1CCC2C(=O)O (stereo not shown) [Ketorolac, ketorolac tromethamine, reference compound] | – | – | – | – | – | – | – | – | – | 41.6 ± 2.02 ×10^−2 mm | 40.2 ± 2.82 ×10^−2 mm | 41.2 ± 2.06 ×10^−2 mm | 40.4 ± 1.52 ×10^−2 mm
O=c1oc2ccccc2n1CCCCCCN1CCN(CCCCCCn2c(=O)oc3ccccc32)CC1 [Compound 3i, 3,3′-(piperazine-1,4-diylbis(hexane-6,1-diyl))bis(benzo[d]oxazol-2(3H)-one)] | devoid of any activity | > 25 | > 25 | > 25 | – | > 25 | – | > 25 | – | – | – | – | –
O=c1sc2ccccc2n1CCCN1CCN(CCn2c(=O)sc3ccccc32)CC1 [Compound 5b, 3-(3-(4-(2-(2-oxobenzo[d]thiazol-3(2H)-yl)ethyl)piperazin-1-yl)propyl)benzo[d]thiazol-2(3H)-one] | – | > 25 | – | > 25 | > 25 | > 25 | > 25 | > 25 | – | – | – | – | –
O=c1oc2ccccc2n1CCCCCN1CCN(CCn2c(=O)oc3ccccc32)CC1 [Compound 5e, 3-(5-(4-(2-(2-oxobenzo[d]oxazol-3(2H)-yl)ethyl)piperazin-1-yl)pentyl)benzo[d]oxazol-2(3H)-one] | – | – | > 25 | > 25 | > 25 | > 25 | > 25 | > 25 | – | – | – | – | –
O=c1sc2ccccc2n1CCCCCN1CCN(CCCCCn2c(=O)sc3ccccc32)CC1 [Compound 3h, 3,3′-(piperazine-1,4-diylbis(pentane-5,1-diyl))bis(benzo[d]thiazol-2(3H)-one)] | – | – | > 25 | – | – | > 25 | – | > 25 | – | – | – | – | –
